Test results from ChEMBL document CHEMBL1154907, “Synthesis and preclinical evaluations of 2-(2-fluorophenyl)-6,7-methylenedioxyquinolin-4-one monosodium phosphate (CHM-1-P-Na) as a potent antitumor agent” (J Med Chem, 2010).
The source made the active and inactive calls. No cut-off for these calls is given here.

Tests used:
[1] = tested on: SK-OV-3; assay: Growth inhibition of human SKOV3 cells by SRB assay; assay type: functional
Method in brief: (§1)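 Cancer cell panel; growth measured by sulforhodamine B colorimetric method across five concentrations from 10^-4 to 10^-8 M; GI50, TGI and LC50 derived from computer-analysed dose-response curves.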

[2] = tested on: OVCAR-3; assay: Antitumor activity against human OVCAR-3 cells xenografted in nude mouse assessed as increase in lifespan of organism at 134 mg/kg, ip administered in Q7D x 3 schedule relative to control; assay type: functional; settings: route intraperitoneal
[3] = target: MAO-A (Homo sapiens, UniProt P21397); assay: Inhibition of human MAO-A at 10 uM by enzyme assay
Sequence of MAO-A (P21397 whole entry): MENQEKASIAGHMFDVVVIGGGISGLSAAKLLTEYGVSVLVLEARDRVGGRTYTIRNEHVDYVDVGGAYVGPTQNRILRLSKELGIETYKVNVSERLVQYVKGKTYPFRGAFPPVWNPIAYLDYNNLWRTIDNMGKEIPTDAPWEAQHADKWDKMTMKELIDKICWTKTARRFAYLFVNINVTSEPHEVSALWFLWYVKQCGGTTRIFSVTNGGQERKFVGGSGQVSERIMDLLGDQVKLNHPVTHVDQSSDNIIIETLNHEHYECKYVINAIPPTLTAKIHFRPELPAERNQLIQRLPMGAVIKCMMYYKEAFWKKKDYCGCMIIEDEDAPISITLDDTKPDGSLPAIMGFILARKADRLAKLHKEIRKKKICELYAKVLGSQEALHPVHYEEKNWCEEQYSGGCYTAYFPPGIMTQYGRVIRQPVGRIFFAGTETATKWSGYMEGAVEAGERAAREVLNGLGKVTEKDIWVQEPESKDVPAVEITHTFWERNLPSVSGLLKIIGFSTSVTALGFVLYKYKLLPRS
Method in brief: (§2)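 Commercial spectrum screen of enzyme assays under standard protocols; percent inhibition tested at 10 μM; IC50 determined for targets showing significant inhibition at that concentration; SEM given where multiple independent determinations.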

[4] = tested on: NCI-H23; assay: Growth inhibition of human NCI-H23 cells by SRB assay; assay type: functional
Method in brief: (§3)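 Human cancer cell panel; five concentrations from 10^-4 to 10^-8 M; growth measured by sulforhodamine B colorimetric method; GI50, TGI and LC50 derived from computer-analysed dose-response curves.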

[5] = tested on: SK-OV-3; assay: Cell cycle arrest in human SKOV3 cells assessed as increase in accumulation of hypodiploid cells at 10 uM after 48 hrs by propidium iodide-based flow cytometry; assay type: functional
Method in brief: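 SKOV-3 cells (DMEM/F-12, 10% fetal calf serum) treated with 10 μM for 6, 12, 24, 36 or 48 h; trypsinized, PBS-washed, fixed in 70% ice-cold ethanol overnight at -20 °C, RNase A treated, propidium iodide stained; DNA content by flow cytometry, phase percentages and hypodiploid fraction scored.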

[6] = tested on: NCI-H460; assay: Growth inhibition of human NCI-H460 cells by SRB assay; assay type: functional; method in brief: as §3
[7] = Growth inhibition of human DMS144 cells by SRB assay; assay type: functional; method in brief: as §3
[8] = tested on: MCF7; assay: Growth inhibition of human MCF7 cells by SRB assay; assay type: functional; method in brief: as §3
[9] = tested on: HCT-15; assay: Growth inhibition of human HCT15 cells by SRB assay; assay type: functional; method in brief: as §3
[10] = Toxicity in ip dosed nude mouse assessed as maximum tolerated dose; assay type: organism-based; settings: in vivo
[11] = AUC (0 to infinity) in CD1 mouse at 10 mg/kg, ip; assay type: ADME, organism-based; parameters: dose 10 mg/kg, route intraperitoneal, time infinity; settings: plasma
Method in brief: (§4)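 Male CD-1 (Crl.) mice (22-24 g), single 10 mg/kg dose. Prodrug in 9% NaHCO3/water (1 mg/mL) given iv by tail vein or po by gavage after 4 h fast; parent given ip in cremophor/DMSO/saline 20/5/75 (2 mg/mL). Plasma sampled to 27 h, three mice per time point, acetonitrile precipitation, LC-MS/MS (ESI positive); parameters from mean plasma concentrations.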

[12] = tested on: NCI-H522; assay: Growth inhibition of human NCI-H522 cells by SRB assay; assay type: functional; method in brief: as §3
[13] = Growth inhibition of human RXF631L cells by SRB assay; assay type: functional, RXF 631; method in brief: as §1
[14] = Growth inhibition of human HBC4 cells by SRB assay; assay type: functional; method in brief: as §3
[15] = tested on: DU-145; assay: Growth inhibition of human DU145 cells by SRB assay; assay type: functional; method in brief: as §3
[16] = species: Rattus norvegicus; assay: Displacement of […] from benzodiazepine binding site of rat GABAA receptor at 10 uM radioligand binding assay
Method in brief: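 Radioligand binding screen run by contract lab under standard protocols; rat GABA_A sites; single-point inhibition at 10 μM, with IC50 determined where inhibition was significant.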

[17] = Growth inhibition of human BSY1 cells by SRB assay; assay type: functional, BSY-1; method in brief: as §3
[18] = tested on: LOX IMVI; assay: Growth inhibition of human LOXIMVI cells by SRB assay; assay type: functional; method in brief: as §3
[19] = tested on: SF-539; assay: Growth inhibition of human SF539 cells by SRB assay; assay type: functional; method in brief: as §1
[20] = tested on: MDA-MB-231; assay: Growth inhibition of human MDA-MB-231 cells by SRB assay; assay type: functional; method in brief: as §3
[21] = target: Cathepsin D (Homo sapiens) (UniProt P07339); assay: Inhibition of human cathepsin D at 10 uM by enzyme assay; method in brief: as §2
Sequence of Cathepsin D (Homo sapiens) (P07339 65-162 limits assumed): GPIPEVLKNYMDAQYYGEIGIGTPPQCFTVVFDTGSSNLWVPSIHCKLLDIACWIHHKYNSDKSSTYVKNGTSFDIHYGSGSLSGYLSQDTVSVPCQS
Sequence of Cathepsin D (Homo sapiens) (P07339 169-412 limits assumed): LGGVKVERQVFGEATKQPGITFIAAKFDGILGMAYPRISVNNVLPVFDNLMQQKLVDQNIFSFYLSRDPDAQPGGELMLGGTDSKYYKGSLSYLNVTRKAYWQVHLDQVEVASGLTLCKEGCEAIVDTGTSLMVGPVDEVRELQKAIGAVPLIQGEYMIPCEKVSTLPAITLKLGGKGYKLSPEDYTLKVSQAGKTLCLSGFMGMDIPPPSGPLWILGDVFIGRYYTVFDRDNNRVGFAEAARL

[22] = tested on: KM12; assay: Growth inhibition of human KM12 cells by SRB assay; assay type: functional; method in brief: as §3
[23] = tested on: MKN-28; assay: Growth inhibition of human MKN28 cells by SRB assay; assay type: functional; method in brief: as §3
[24] = tested on: DMS-273; assay: Growth inhibition of human DMS273 cells by SRB assay; assay type: functional; method in brief: as §3
[25] = tested on: SF-295; assay: Growth inhibition of human SF295 cells by SRB assay; assay type: functional; method in brief: as §1
[26] = target: Mitogen-activated protein kinase 10 (Homo sapiens) (UniProt P53779); assay: Inhibition of human JNK3 at 10 uM by enzyme assay; method in brief: as §2
Sequence of Mitogen-activated protein kinase 10 (Homo sapiens) (P53779 whole entry): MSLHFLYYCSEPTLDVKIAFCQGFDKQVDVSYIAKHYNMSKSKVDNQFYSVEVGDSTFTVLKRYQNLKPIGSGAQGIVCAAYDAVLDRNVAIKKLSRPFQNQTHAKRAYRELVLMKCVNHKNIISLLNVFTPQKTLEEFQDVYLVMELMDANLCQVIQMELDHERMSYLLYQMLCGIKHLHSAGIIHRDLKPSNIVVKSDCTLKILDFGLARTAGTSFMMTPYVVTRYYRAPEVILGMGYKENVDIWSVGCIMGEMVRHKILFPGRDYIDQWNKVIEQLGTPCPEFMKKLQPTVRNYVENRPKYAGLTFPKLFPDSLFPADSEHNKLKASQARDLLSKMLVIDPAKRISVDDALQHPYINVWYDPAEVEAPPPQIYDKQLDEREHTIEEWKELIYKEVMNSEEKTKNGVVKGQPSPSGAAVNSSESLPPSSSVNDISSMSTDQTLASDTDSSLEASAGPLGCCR

[27] = tested on: MKN-74; assay: Growth inhibition of human MKN74 cells by SRB assay; assay type: functional; method in brief: as §3
[28] = target: Cathepsin S (Homo sapiens) (UniProt P25774); assay: Inhibition of human cathepsin S at 10 uM by enzyme assay; method in brief: as §2
Sequence of Cathepsin S (Homo sapiens) (P25774 115-331 limits assumed): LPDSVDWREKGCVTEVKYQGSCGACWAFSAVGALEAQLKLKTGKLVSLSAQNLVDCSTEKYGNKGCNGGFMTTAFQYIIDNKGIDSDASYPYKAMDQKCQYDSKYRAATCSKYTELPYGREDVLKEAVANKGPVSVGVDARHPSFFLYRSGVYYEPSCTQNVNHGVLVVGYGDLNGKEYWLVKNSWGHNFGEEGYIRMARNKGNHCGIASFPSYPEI

[29] = tested on: OVCAR-3; assay: Growth inhibition of human OVCAR-3 cells by SRB assay; assay type: functional; method in brief: as §3
[30] = Cmax in CD1 mouse at 10 mg/kg, ip; assay type: ADME, organism-based; parameters: dose 10 mg/kg, route intraperitoneal; settings: in vivo; method in brief: as §4
[31] = tested on: HCT-116; assay: Growth inhibition of human HCT116 cells by SRB assay; assay type: functional; method in brief: as §3
[32] = tested on: OVCAR-4; assay: Growth inhibition of human OVCAR4 cells by SRB assay; assay type: functional; method in brief: as §3
[33] = read-out: pLC50 (the source's name) (converted)

Structure (SMILES): O=c1cc(-c2ccccc2F)[nH]c2cc3c(cc12)OCO3
- GI50 [1]: 85.1 nM
- CC50 [1, 33]: 63100 nM
- TGI ([1]; read-out: pTGI (converted)): 501 nM
- Activity [2]: 133%
- inhibition at 10 µM [3]: 52%
- GI50 ([4]; NCI-H23): 1170 nM
- CC50 ([4]; NCI-H23, read-out: pLC50 (converted)): > 100000 nM
- TGI ([4]; NCI-H23, read-out: pTGI): > 100000 nM
- Activity [5]: Active
- GI50 ([6]; NCI-H460, read-out: pGI50 (converted)): > 100000 nM
- CC50 ([6]; NCI-H460, read-out: pLC50 (converted)): > 100000 nM
- TGI ([6]; NCI-H460, read-out: pTGI): > 100000 nM
- GI50 ([7]; DMS144): 53.7 nM
- CC50 ([7]; DMS144, read-out: pLC50 (converted)): > 100000 nM
- TGI ([7]; DMS144, read-out: pTGI (converted)): 676 nM
- GI50 ([8]; MCF7): 158 nM
- CC50 ([8]; MCF7, read-out: pLC50 (converted)): > 100000 nM
- TGI ([8]; MCF7, read-out: pTGI): > 100000 nM
- GI50 ([9]; HCT-15): 50.1 nM
- CC50 ([9]; HCT-15, read-out: pLC50 (converted)): > 100000 nM
- TGI ([9]; HCT-15, read-out: pTGI): > 100000 nM
- MTD [10]: 200 mg/kg
- AUC(0-inf) [11]: 417 ng·h/mL
- GI50 ([12]; NCI-H522): 60.3 nM
- CC50 ([12]; NCI-H522, read-out: pLC50 (converted)): > 100000 nM
- TGI ([12]; NCI-H522, read-out: pTGI (converted)): 562 nM
- GI50 ([13]; RXF 631): 79.4 nM
- CC50 ([13]; RXF 631, read-out: pLC50 (converted)): > 100000 nM
- TGI ([13]; RXF 631, read-out: pTGI (converted)): 501 nM
- GI50 ([14]; HBC4): 347 nM
- CC50 ([14]; HBC4, read-out: pLC50 (converted)): > 100000 nM
- TGI ([14]; HBC4, read-out: pTGI): > 100000 nM
- GI50 ([15]; DU-145): 50.1 nM
- CC50 ([15]; DU-145, read-out: pLC50 (converted)): > 100000 nM
- TGI ([15]; DU-145, read-out: pTGI (converted)): 562 nM
- inhibition [16]: 83%
- GI50 ([17]; BSY-1): 324 nM
- CC50 ([17]; BSY-1, read-out: pLC50 (converted)): > 100000 nM
- TGI ([17]; BSY-1, read-out: pTGI (converted)): 13200 nM
- GI50 [18]: 123 nM
- CC50 ([18]; read-out: pLC50 (converted)): > 100000 nM
- TGI ([18]; read-out: pTGI (converted)): 676 nM
- GI50 [19]: 120 nM
- CC50 [19, 33]: 89100 nM
- TGI ([19]; read-out: pTGI (converted)): 501 nM
- GI50 ([20]; MDA-MB-231): 155 nM
- CC50 ([20]; MDA-MB-231, read-out: pLC50 (converted)): > 100000 nM
- TGI ([20]; MDA-MB-231, read-out: pTGI (converted)): 52500 nM
- inhibition [21]: 27%
- GI50 ([22]; KM12): 67.6 nM
- CC50 ([22]; KM12, read-out: pLC50 (converted)): > 100000 nM
- TGI ([22]; KM12, read-out: pTGI): > 100000 nM
- GI50 ([23]; MKN-28): 112 nM
- CC50 ([23]; MKN-28, read-out: pLC50 (converted)): > 100000 nM
- TGI ([23]; MKN-28, read-out: pTGI (converted)): 17800 nM
- GI50 ([24]; DMS-273): 56.2 nM
- CC50 ([24]; DMS-273, read-out: pLC50 (converted)): > 100000 nM
- TGI ([24]; DMS-273, read-out: pTGI): > 100000 nM
- GI50 ([25]; SF-295): 115 nM
- CC50 ([25]; SF-295, read-out: pLC50 (converted)): > 100000 nM
- TGI ([25]; SF-295, read-out: pTGI (converted)): 52500 nM
- inhibition [26]: 55%
- GI50 ([27]; MKN-74): 162 nM
- CC50 ([27]; MKN-74, read-out: pLC50 (converted)): > 100000 nM
- TGI ([27]; MKN-74, read-out: pTGI (converted)): 871 nM
- inhibition [28]: 1%
- GI50 ([29]; OVCAR-3): 7080 nM
- CC50 ([29]; OVCAR-3, read-out: pLC50 (converted)): > 100000 nM
- TGI ([29]; OVCAR-3, read-out: pTGI): > 100000 nM
- Cmax [30]: 155 ng/mL
- GI50 ([31]; HCT-116): 64.6 nM
- CC50 ([31]; HCT-116, read-out: pLC50 (converted)): > 100000 nM
- TGI ([31]; HCT-116, read-out: pTGI): > 100000 nM
- GI50 [32]: 28.2 nM
- CC50 [32, 33]: 513 nM
- TGI ([32]; read-out: pTGI (converted)): 64.6 nM
